# Assay outcomes: PubChem BioAssay, several laboratories
# In the library only some 3% were active in any assay of this set; here they are far more common.
# TMEM16A inh – inhibitors of mouse TMEM16A calcium-activated chloride channel; normalized B-score (activity score, 25-100; higher = stronger inhibition) at 10 µM; HEK293 TMEM16A/YFP iodide influx fluorescence, ionomycin; Q8BHY3; 1.2% of 310,000 active;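 active means ratio plate-corrected score three or more library SD toward inhibition, starting fluorescence score within five deviations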;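 further: score derived from kinetic fluorescence span divided by baseline fluorescence per well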
# Target sequence (Q8BHY3 whole entry, looked up): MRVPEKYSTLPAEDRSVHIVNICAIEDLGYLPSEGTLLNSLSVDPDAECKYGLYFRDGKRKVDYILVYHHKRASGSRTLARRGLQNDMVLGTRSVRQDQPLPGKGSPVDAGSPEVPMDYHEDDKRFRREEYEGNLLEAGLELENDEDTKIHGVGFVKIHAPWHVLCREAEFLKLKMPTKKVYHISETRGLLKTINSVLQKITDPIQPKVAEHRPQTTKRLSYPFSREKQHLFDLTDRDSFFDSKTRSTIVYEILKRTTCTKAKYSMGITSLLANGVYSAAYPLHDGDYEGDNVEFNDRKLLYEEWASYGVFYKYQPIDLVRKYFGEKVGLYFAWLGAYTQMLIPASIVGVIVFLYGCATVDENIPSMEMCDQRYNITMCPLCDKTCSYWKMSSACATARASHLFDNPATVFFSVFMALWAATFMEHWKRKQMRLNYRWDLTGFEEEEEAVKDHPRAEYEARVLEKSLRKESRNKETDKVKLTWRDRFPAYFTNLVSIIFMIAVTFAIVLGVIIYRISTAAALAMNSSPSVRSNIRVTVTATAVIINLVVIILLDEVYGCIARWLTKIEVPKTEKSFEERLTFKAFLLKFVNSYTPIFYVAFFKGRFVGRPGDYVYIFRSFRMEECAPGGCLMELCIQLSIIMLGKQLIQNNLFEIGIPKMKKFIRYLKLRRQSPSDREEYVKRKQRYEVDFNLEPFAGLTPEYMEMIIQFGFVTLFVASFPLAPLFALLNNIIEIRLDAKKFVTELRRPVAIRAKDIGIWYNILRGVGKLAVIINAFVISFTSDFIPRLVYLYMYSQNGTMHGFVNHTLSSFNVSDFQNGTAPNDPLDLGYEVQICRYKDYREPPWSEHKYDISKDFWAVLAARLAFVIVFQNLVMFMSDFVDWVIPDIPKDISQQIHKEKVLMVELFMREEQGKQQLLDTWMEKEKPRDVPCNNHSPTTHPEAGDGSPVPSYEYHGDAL
# FID counter – fluorescent intercalator displacement, NS3 helicase counter-screen; DNA fluorescent intercalator displacement, fluorescence; inhibition, % at 7.9 µM; 0.17% of 290,000 active; in the data active means inhibition above about 37%;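 further: 0% = vehicle and 100% = reference compound; higher means more ethidium bromide displaced from hairpin DNA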
# ANO1 activ – mouse TMEM16A channel activation, primary screen; HEK293 TMEM16A/YFP-H148Q/I152L, iodide quench fluorescence; active compounds read low; 0.3% of 340,000 active; AID 623877; B-score at 10 µM; Q8BHY3;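 active means fluorescence-ratio B-score plate-corrected deviation score at least 3 library SD below zero, with starting fluorescence score within 5 deviations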;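 further: channel opened by trigger with iodide after compound preincubation; score built on the fluorescence ratio of max minus min over baseline; more negative score means more quench and so TMEM16A activation or potentiation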
# SR-BI DiI-HDL act – enhances SR-BI lipid uptake from DiI-HDL; AID 504775; activation, % at 12.5 µM; CHO ldlA[mSR-BI] cells, DiI-HDL uptake fluorescence, 3 h; 100 = double the neutral-control signal; 0.096% of 320,000 active;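 active means mean replicate activation of at least 60% and every replicate at or above 60%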;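 further: 0% = median plate neutral-control signal and 100% = twice that signal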
#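 system = CHO ldlA[mSR-BI] cells, LDL receptor-null, SR-BI overexpressing | medium = Ham's F12 with 0.5% BSA, HEPES 25 mM, pH 7.4 | probe or stimulus = DiI-HDL 10 µg/mL | compound dosing = single-point compound dose | incubation = compound exposure 3 h, 37 °C | technique = DiI fluorescence, bottom read | read-out = cell-associated DiI fluorescence as measure of HDL uptake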
# SR-BI HDL uptake – inhibitors of mouse SR-BI mediated HDL lipid uptake; ldlA[mSR-BI] CHO cells, DiI-HDL uptake fluorescence, 3 h; 0.96% of 320,000 active; AID 488896; inhibition, % at 12.5 µM; Q61009;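 active means mean replicate inhibition of at least 70% and a set share of replicates each scoring 70 or more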;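 further: 0% = median of neutral control wells and 100% = median of positive control wells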
# Kir21 block – blocks the mouse Kir2.1 inward-rectifier potassium channel; P35561; HEK293-Kir2.1, FluxOR thallium flux fluorescence; active compounds read low; B-score at 10 µM; 0.85% of 310,000 active;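 active means fluorescence ratio B-score at or below minus 3 SD of library scores, with starting-brightness B-score within 2 SD, cut at about -4.2 in these data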;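 further: channel flux triggered by added potassium and thallium sulfate stimulus; B-score of peak minus minimum fluorescence over baseline after thallium stimulus; more negative B-score means stronger Kir2.1 block with less thallium influx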
# Starred values were filed as active, the others as inactive; i = inactive; x = no result shown.
SMILES,TMEM16A inh,FID counter,ANO1 activ,SR-BI DiI-HDL act,SR-BI HDL uptake,Kir21 block
O=C(Sc1ccc(Cl)cc1)c1ccccn1,i,x,i,8.3,-8.3,-0.3
O=C(c1cc(-c2ccncc2)nc2c(Cl)cccc12)N1CCN(c2ccccc2F)CC1,i,-39.1,i,-72.8,72.8*,0.58
COc1ccc(-c2c[n+]3c(n2-c2ccc(C)cc2)CCCCC3)cc1,25*,2.5,i,21.3,-21.3,-3.64
C#CCOCCOCCOCCNc1nc(N2CCN(C(=O)CCCCCCCCCCNC(=O)[C@H](CCCCN)n3cc(CCO)nn3)CC2)nc(N2CCN(C(=O)CCCCCCCCCCNC(=O)[C@H](CCCCN)n3cc(C[C@@H](C)CC)nn3)CC2)n1,100*,x,x,x,x,x
COc1ccc(C(=O)c2cc([N+](=O)[O-])ccc2N2CCCC2)cc1,i,2.4,i,-70.4,70.4*,0.92
N=c1c2c(-c3ccccc3)c(-c3ccccc3)n(Cc3ccco3)c2ncn1CCCN1CCOCC1,i,23.6,i,42.2,-42.2,-7.1*
CNC(=O)COC(=O)c1ccc(Cl)c(S(N)(=O)=O)c1,i,-6.0,i,x,x,0.14
NS(=O)(=O)c1ccc(CCNC(=O)c2cc(-c3ccccc3)nc3ccccc23)cc1,i,-14.6,i,-79.6,79.5*,0.03
COc1ccc(CNC(=O)C2CC(O)CN2C(=O)Nc2ccccc2)cc1 (configuration not stated),x,-2.3,i,-3.5,3.5,0.8
COc1cc(C(=S)N2CCOCC2)ccc1OC(=O)c1ccccc1,i,-22.5,i,3.3,-3.3,-5.11*
Cc1csc(NC(=O)c2cc3ccccc3o2)n1,x,x,i,-11.2,11.2,x
O=C(N/N=C/c1c(O)ccc2ccccc12)Nc1ccccc1,i,x,i,x,x,0.71
COc1ccc(-n2c(-c3ccc(Br)cc3)c[n+]3c2CCc2ccccc2-3)cc1,i,10.8,i,-6.6,6.6,-5.89*
Cc1ccc(S(=O)(=O)/N=C2/NC(=O)/C(=C\c3cc(Br)cc(Br)c3O)S2)cc1,i,44.1*,i,12.7,-12.7,-11.4
COc1ccc(NC2CCCN(C(=O)CCc3cccc(Cl)c3)C2)cc1 (configuration not stated),i,-7.6,i,-3.1,3.1,-4.21*
CCCSc1cc(N2CCCC2)nc(-c2ccccc2)n1,i,2.8,-25.8*,11.3,-11.3,-0.3
COCCNC(=S)N/N=C(\C)CCc1ccc2c(c1)OCO2,i,-2.7,i,-45.9,45.9,0.11
CC(C)(C)SCCNC(=O)Nc1ccccc1,i,-0.2,i,0.9,-0.9,-2.45
Cc1ccc(C)c(OCCC(=O)N2CCN(S(=O)(=O)c3cc(F)ccc3F)CC2)c1,x,x,i,-10.8,10.8,x
Cc1ccc2c(CC(=O)NNC(=O)c3ccccc3O)coc2c1,i,x,i,-106.1,106.1*,0.72
O=C(N/N=C/c1ccc(O)c(O)c1O)/C(=C/c1ccc([N+](=O)[O-])cc1)NC(=O)c1ccccc1,i,-7.7,i,-97.8,97.8*,-0.86
Cc1ccc(C(=O)NCC(=O)N2CCCN(C)CC2)cc1C,x,x,i,-9.5,9.5,x
Cc1ccc(OCC(=O)N2CCN(c3nnc(-c4ccc(C)cc4)c4ccccc34)CC2)cc1,i,-9.6,i,-78.5,78.5*,0.66
CC1=CC(=O)N(c2ccc(C)cc2)C1c1ccc(Cl)cc1 (configuration not stated),i,-27.8,i,-10.6,10.6,-4.54*
CSCCC(NC(=O)c1ccccc1)C(=O)N1CC=C(c2ccccc2)CC1 (configuration not stated),i,-41.1,i,-5.0,5.0,-0.45
SMILES,TMEM16A inh,FID counter,ANO1 activ,SR-BI DiI-HDL act,SR-BI HDL uptake,Kir21 block
Fc1ccc(-c2cc3nc(-c4ccccc4)cc(N4CCOCC4)n3n2)cc1,i,-2.2,i,-73.0,73.0*,2.23
CCC(C)C(=O)Nc1nc(C)c(-c2csc(Nc3ccccc3OC)n2)s1 (configuration not stated),i,-4.1,i,-77.9,77.9*,0.56
CCc1cc(Cn2nc(-c3ccccc3)cc2C(=O)NCC2CC2)on1,i,x,i,-21.2,21.2,-1.07
CC1CC(C)(C)CC2(C1)NC(=O)N(CC(=O)Nc1ccc(N3CCCCC3)cc1)C2=O (configuration not stated),i,-19.8,i,x,73.3*,1.36
CC(=O)N1CCN(C(=O)Cn2c(=O)oc3ccccc32)CC1,i,-1.5,i,17.7,-17.7,1.21
O=C(Nc1ccc([N+](=O)[O-])cn1)c1cc(-c2cccc(Cl)c2)nc2ccccc12,i,-4.0,i,-77.1,77.1*,-0.13
Cc1nc(C(F)(F)F)c(C(=O)NC(=O)Nc2ccccc2)s1,i,-2.0,i,-19.6,19.6,-0.24
COc1cc(CNc2ncc(-c3ccc(Cl)cc3)n2C)cc(OC)c1OC,i,15.3,i,-18.3,18.3,0.6
O=C(Oc1ccc(C(=S)N2CCOCC2)cc1Cl)c1ccccc1F,i,-21.7,i,3.1,-3.1,-5.81*
Cc1cc(=O)oc2cc(O)cc(O)c12,x,x,i,-2.3,2.3,x
CCOC(=O)N1CCN(C(=O)c2c[nH]c3ccc(S(=O)(=O)N(C)c4ccccc4C)cc3c2=O)CC1,i,-44.0,i,-8.8,8.8,0.37
N#Cc1nc(Cc2cccc3ccccc23)oc1NCCCN1CCOCC1,i,13.1,i,-1.9,1.9,-5.96*
COc1ccc(OCC(O)CN2CCC(CN3C(=O)c4cccc5cccc(c45)C3=O)CC2)cc1 (configuration not stated),i,x,i,-77.1,77.1*,-1.37
O=C(O)CCCCCCCCCCP(=O)(c1ccccc1)c1ccccc1,i,-54.1,i,23.8,-23.8,0.14
CN(c1ccc(C(=O)NC2CC2)cc1)S(=O)(=O)c1ccccc1,i,-2.1,i,-12.8,12.8,-2.02
CCOC(=O)c1ccc(N=C2C(=S)N(c3ccc(C(=O)OCC)cc3)C(=N)N2/N=C/c2ccccc2)cc1,i,-2.6,i,-75.7,75.7*,0.32
Cc1cc(C(=O)COC(=O)c2ccc(O)cc2)c(C)n1CCc1ccc(F)cc1,i,-8.1,i,-73.7,73.7*,-1.57
CCOc1ccc(-n2c(-c3ccccc3)c[n+]3c2CCC3)cc1,i,-1.3,i,0.8,-0.8,3.49
CC(=NNC(=O)c1ccncc1)c1ccc2ccccc2c1O,x,x,i,-127.1,127.1*,x
Cn1nccc1C(=O)N/N=C/c1c(O)ccc2ccccc12,i,-29.0,i,-105.4,105.4*,-1.2
O=C(Cn1c2ccccc2c2nc3n(c(=O)c21)CCS3)Nc1ccccc1,i,-8.9,-31.5*,9.0,-9.0,-1.02
Cc1ccc2sc(N(CCCN(C)C)C(=O)c3ccc(S(=O)(=O)N(C)Cc4ccccc4)cc3)nc2c1C,i,x,i,-8.7,8.7,0.46
O=C(Nc1cccc(C(F)(F)F)c1)c1ccc2nc(-c3ccco3)c(-c3ccco3)nc2c1,i,-11.3,i,-81.6,81.6*,-1.51
